Experimental data as given in ChEMBL document CHEMBL2439990, “Serendipity in drug-discovery: a new series of 2-(benzyloxy)benzamides as TRPM8 antagonists” (Bioorg Med Chem Lett, 2013).
pEC50, pIC50: −log10 of the molar value.

What was measured:
[1] = biological target: Transient receptor potential cation channel subfamily M member 8 (Homo sapiens, UniProt Q7Z2W7); experiment: Inhibition of human TRPM8 (unknown origin) expressed in HEK293 cells assessed as inhibition of WS12-induced Ca2+ elevation by FLIPR assay; assay type: cell-based
In short: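 IC50 values plus modified Kb values computed from the geometric mean of agonist EC50 and slope. At least three independent experiments.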

Rattus norvegicus = species: Rattus norvegicus; experiment: Inhibition of rat calcium channel L-site diltiazem binding site at 10 uM
[2] = Apparent intrinsic clearance in human liver microsomes; assay type: ADME, Microsome; settings: read-out: CLH(app)
[3] = Lipophilicity, log D of the compound at pH 7.4; assay type: physicochemical; settings: buffer
[4] = Half life in DMSO/aqueous buffer assessed as N-(2-(4-(benzyloxy)-3-methoxybenzylamino)ethyl)thiophene-2-carboxamide formation; assay type: physicochemical

| Structure (SMILES) | Kb [1] [nM] | pIC50 [1] | also measured |
| --- | --- | --- | --- |
| COc1cc(CN(CCN)C(=O)O[C@@H](C)c2ccccc2)ccc1OCc1ccccc1 | 7.8 |  |  |
| CCN(C(=O)c1ccccc1OCc1ccccc1)[C@@H]1CCC[C@H](N)C1 | 56.3 | 7.12 | inhibition (Rattus norvegicus): 61%; microsomal CLint [2]: < 8 µL/min/mg; logD [3]: 0.6 |
| NN1CCN(C(=O)c2ccccc2OCc2ccccc2)CC1 | > 10000 |  |  |
| NC1CCN(C(=O)c2ccccc2OCc2ccccc2)C1 (configuration not stated) | > 10000 |  |  |
| CCN(C(=O)c1ccccc1OCc1ccccc1)C1CCNCC1 | > 5000 |  |  |
| CCN(C(=O)c1ccccc1OCc1ccccc1)[C@@H]1CCC[C@H](NC(C)=O)C1 (racemic) | > 5000 |  |  |
| CCN(C(=O)c1ccccc1COc1ccccc1)[C@@H]1CCC[C@H](N)C1 (racemic) | 280 |  |  |
| CCN(C(=O)c1ccccc1OCc1cccc(Cl)c1)C1CCCC(N)C1 (racemic) | 96.6 | 7.01 |  |
| CCN(C(=O)c1cccnc1OCc1ccccc1)[C@@H]1CCC[C@H](N)C1 (racemic) | > 2000 |  |  |
| CCN(C(=O)c1ccccc1OCc1ccc(C#N)cc1)C1CCCC(N)C1 (racemic) | 4590 | 5.17 |  |
| CCN(C(=O)c1ccccc1OCc1ccccc1)C1CCCC(N)C1 (racemic) | < 100 |  |  |
| CCN(C(=O)c1ccncc1OCc1ccccc1)[C@@H]1CCC[C@H](N)C1 (racemic) | > 2000 |  |  |
| CCN(C(=O)c1ccccc1OCC(C)C)[C@@H]1CCC[C@H](N)C1 (racemic) | > 2000 |  |  |
| CCN(C(=O)c1ccccc1OCc1ccccc1C#N)C1CCCC(N)C1 (racemic) | 1250 | 5.73 |  |
| CCN(C(=O)c1ccccc1OCc1cccc(C#N)c1)C1CCCC(N)C1 (racemic) | 491 | 6.31 |  |
| O=C(c1ccccc1OCc1ccccc1)N1CCNCC1 | > 10000 |  |  |
| CCN(C(=O)c1ccccc1OCc1ccccc1C)[C@@H]1CCC[C@H](N)C1 | 12.7 | 7.82 |  |
| N[C@H]1CCC[C@@H](N(C(=O)c2ccccc2OCc2ccccc2)C2CCC2)C1 (racemic) | 794 | 5.87 |  |
| CCN(C(=O)c1cnccc1OCc1ccccc1)[C@@H]1CCC[C@H](N)C1 (racemic) | > 2000 |  |  |
| CCN(C(=O)c1ccccc1OCc1ccccc1)[C@H]1CCC[C@@H](N)C1 | 1130 |  |  |
| CCN(C(=O)c1ccccc1OCc1ccccc1Cl)[C@H]1CCC[C@@H](N)C1 | 72 | 7.07 |  |
| CCN(C(=O)c1ccccc1OCc1ccccc1)[C@@H]1CC[C@H](N)C1 (racemic) | > 5000 |  |  |
| CC(C)N(C(=O)c1ccccc1OCc1ccccc1)[C@@H]1CCC[C@H](N)C1 (racemic) | 5130 | 5.06 |  |

| Structure (SMILES) | Kb [1] [nM] | pIC50 [1] | also measured |
| --- | --- | --- | --- |
| O=C1NC(c2cccc([N+](=O)[O-])c2)=CCN1c1ccccc1O [ICILLIN] |  |  | pEC50 [1]: 6.52 |
| O=C(c1ccccc1OCc1ccccc1)N1C[C@H]2CNC[C@H]2C1 | > 10000 |  |  |
| CCN(C(=O)c1ccccc1OCc1ccccc1F)[C@@H]1CCC[C@H](N)C1 | 17.8 | 7.68 | microsomal CLint [2]: < 8 µL/min/mg; logD [3]: 0.7 |
| N[C@H]1CCC[C@@H](N(CC2CC2)C(=O)c2ccccc2OCc2ccccc2)C1 (racemic) | 665 | 6.23 |  |
| CN(C(=O)c1ccccc1OCc1ccccc1)[C@@H]1CCNC1 | > 10000 |  |  |
| CCN(C(=O)c1ccccc1OCc1ccccc1)[C@@H]1CC[C@@H](N)C1 (racemic) | 2600 |  |  |
| CCN(C(=O)c1ccccc1OCc1ccc(Cl)cc1)[C@H]1CCC[C@@H](N)C1 | 214 | 6.60 |  |
| CCN(C(=O)c1ccccc1OCc1ccccc1)C1CCCNC1 (configuration not stated) | 4860 |  |  |
| CCN(C(=O)c1ccccc1OCc1ccccc1F)[C@H]1CCC[C@@H](N)C1 | 367 | 6.36 |  |
| CCN(C(=O)c1ccccc1OCc1ccc(Cl)cc1)[C@@H]1CCC[C@H](N)C1 | 16.1 | 7.71 | microsomal CLint [2]: < 10 µL/min/mg; logD [3]: 1.3 |
| COc1ccc(NC(=O)[C@@H]2C[C@H](C)CC[C@H]2C(C)C)cc1 [ACOLTREMON] |  |  | pEC50 [1]: 7.40 |
| CCN(C(=O)c1ccccc1OCc1ccccc1C)[C@H]1CCC[C@@H](N)C1 | 246 | 6.54 |  |
| CCCN(C(=O)c1ccccc1OCc1ccccc1)[C@@H]1CCC[C@H](N)C1 (racemic) | 1430 | 5.91 |  |
| N[C@H]1CCC[C@@H](N(C(=O)c2ccccc2OCc2ccccc2)C2CC2)C1 (racemic) | 2250 | 5.70 |  |
| CCN(C(=O)c1ccccc1-c1ccccc1)[C@@H]1CCC[C@H](N)C1 (racemic) | > 2000 |  |  |
| CCN(C(=O)c1ccccc1OCc1ccccc1Cl)[C@@H]1CCC[C@H](N)C1 | 13 | 7.52 |  |
| CN(C(=O)c1ccccc1OCc1ccccc1)[C@@H]1CCC[C@H](N)C1 (racemic) | 3670 | 5.50 |  |
| CCN(C(=O)c1ccccc1OCc1ccccc1)[C@@H]1CCC[C@@H](N)C1 (racemic) | 1400 |  |  |
| CCCCN(C(=O)c1ccccc1OCc1ccccc1)[C@@H]1CCC[C@H](N)C1 (racemic) | 1560 | 5.85 |  |
| COc1cc(CN(CCN)C(=O)c2cccs2)ccc1OCc1ccccc1 | 8.4 |  | t1/2 [4]: < 2 h |
| CCN(C(=O)c1ccccc1Cc1ccccc1)[C@@H]1CCC[C@H](N)C1 (racemic) | > 2000 |  |  |
| CCN(C(=O)c1ccccc1OCc1ccccc1)C1CCNC1 (configuration not stated) | > 5000 |  |  |
| NCCN(Cc1cccs1)C(=O)c1ccccc1OCc1ccccc1 | 443 | 5.91 | microsomal CLint [2]: 149 µL/min/mg; logD [3]: 1.6 |
